Experimental data pooled from the literature.
Observed: microbial growth

With `Cc1ncc([N+](=O)[O-])n1CCO` the MIC was > 16 µg/mL (Lactobacillus acidophilus; agar dilution; 48 h).
For `CC1=NN(CNc2ccccc2[N+](=O)[O-])C(=O)C1=NNn1c(-c2ccccc2)nc2ccccc2c1=O`, the MIC was 50.4 µM (Micrococcus luteus; broth dilution; 24 h).
`O=C(O)CN1C(=O)/C(=C/c2ccc(-c3ccc(N(c4ccccc4)c4ccccc4)cc3)c3ccccc23)NC1=S` gave an MIC of > 1000 µg/mL (Micrococcus luteus; broth dilution; ATCC10240).
`CO[C@H]1C[C@@H]2CC[C@@H](C)[C@@](O)(O2)C(=O)C(=O)N2CCCC[C@H]2C(=O)O[C@H]([C@H](C)C[C@@H]2CC[C@@H](OC(=O)C(C)(CO)CO)[C@H](OC)C2)CC(=O)[C@H](C)/C=C(\C)[C@@H](O)[C@@H](OC)C(=O)[C@H](C)C[C@H](C)/C=C/C=C/C=C/1C` has an MIC of > 30 µM (Staphylococcus aureus; NCTC8325).
For `C/C=C(\C)c1cc(OC(=O)c2c(O)c(C)c(O)c(Cl)c2/C(C)=C/C)c(C)c(O)c1C(=O)O`, the MIC was 32 µg/mL (Micrococcus luteus; broth dilution; ML01).
The MIC of `CC1=NN(CNc2ccc(Cl)cc2)C(=O)C1=NNn1c(-c2ccccc2)nc2ccccc2c1=O` is reported as 103 µM (Micrococcus luteus; broth dilution; 24 h).
`COc1ccc(-c2cc3c(C)nc(N)nc3n([C@H]3CC[C@H](OCCO)CC3)c2=O)cn1` has an MIC of > 30 µM (Staphylococcus aureus; NCTC8325).
With `O=C(O)c1cn(C2CC2)c2cc(N3CCNCC3)c(F)cc2c1=O` the MIC was 0.57 µM (Micrococcus luteus; broth dilution; 24 h).
`CN(C)[C@@H]1C(O)=C(C(N)=O)C(=O)[C@@]2(O)C(O)=C3C(=O)c4c(O)cccc4[C@@](C)(O)[C@H]3C[C@@H]12` gave an MIC of 0.5 µM (Staphylococcus aureus; NCTC8325).
For `O=C1NC(=S)N/C1=C\c1ccc(-c2ccc(N(c3ccccc3)c3ccccc3)cc2)cc1`, the MIC was 62.5 µg/mL (Micrococcus luteus; broth dilution; ATCC10240).
For `CC1COc2c(N3CCN(C)CC3)c(F)cc3c(=O)c(C(=O)O)cn1c23` (centres unmarked), the MIC was 0.5 to 2 µM (Staphylococcus aureus; NCTC8325).
For `O=C(O)CN1C(=O)/C(=C/c2ccc(-c3ccc(N(c4ccccc4)c4ccccc4)cc3)cc2)NC1=S`, the MIC was 1.95 µg/mL (Micrococcus luteus; broth dilution; ATCC10240).
`CNC(=O)c1cc(Sc2ccc(NC(=O)Nc3ccc(Cl)c(C(F)(F)F)c3)cc2)ccn1` gave an MIC of 1 µM (Staphylococcus aureus; NCTC8325; 24 h).
`O=C(O)CN1C(=O)/C(=C/c2c3ccccc3c(-c3ccc(N(c4ccccc4)c4ccccc4)cc3)c3ccccc23)SC1=S` has an MIC of 125 µg/mL (Micrococcus luteus; broth dilution; ATCC10240).
The MIC of `O=c1[nH]c(NCc2ccc(Cl)c(Cl)c2)nc2ncn(CCCCCN3CCOCC3)c12` is reported as 2 µg/mL (Lactobacillus acidophilus; agar dilution; 48 h).
For `O=C(O)CN1C(=O)/C(=C/c2c3ccccc3c(-c3ccc(N(c4ccccc4)c4ccccc4)cc3)c3ccccc23)NC1=S`, the MIC was > 1000 µg/mL (Micrococcus luteus; broth dilution; ATCC10240).
For `CC1=NN(CNC(=O)c2ccccc2)C(=O)C1=NNn1c(-c2ccccc2)nc2ccccc2c1=O`, the MIC was 51.9 µM (Micrococcus luteus; broth dilution; 24 h).
